Laboratory results from ChEMBL document CHEMBL1121899, “Biological activities of photoaffinity labeling analogues of kinins and their irreversible effects on kinin receptors” (1981).
Where a SMILES comes first, the peptide text is derived from it.

Key:
Assay type in all cases: functional
Oryctolagus cuniculus [1] = species on record: Oryctolagus cuniculus; assay: In vitro 50 % Maximal response in rabbit aorta expressing B1 receptor; conditions: read-out: ED50 (the source's name)
[2] = target: T1, B1 bradykinin receptor (Homo sapiens) (UniProt P46663); assay: Intrinsic activity was determined; conditions: Oryctolagus cuniculus
T1 sequence (whole entry): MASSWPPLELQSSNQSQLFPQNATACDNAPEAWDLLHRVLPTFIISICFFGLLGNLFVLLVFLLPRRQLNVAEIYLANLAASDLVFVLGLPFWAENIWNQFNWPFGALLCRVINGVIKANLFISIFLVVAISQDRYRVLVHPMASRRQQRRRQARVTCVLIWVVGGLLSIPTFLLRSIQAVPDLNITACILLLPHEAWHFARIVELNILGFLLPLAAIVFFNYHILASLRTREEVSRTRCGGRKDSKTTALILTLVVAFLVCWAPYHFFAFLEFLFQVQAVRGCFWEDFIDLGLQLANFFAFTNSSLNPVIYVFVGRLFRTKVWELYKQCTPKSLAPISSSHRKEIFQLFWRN

[3] = target: T2, B2 bradykinin receptor (Homo sapiens) (UniProt P30411); assay: Percent agonistic activity in rabbit jugular vein expressing B2 receptor relative to bradykinin; conditions: Oryctolagus cuniculus
T2 sequence (whole entry): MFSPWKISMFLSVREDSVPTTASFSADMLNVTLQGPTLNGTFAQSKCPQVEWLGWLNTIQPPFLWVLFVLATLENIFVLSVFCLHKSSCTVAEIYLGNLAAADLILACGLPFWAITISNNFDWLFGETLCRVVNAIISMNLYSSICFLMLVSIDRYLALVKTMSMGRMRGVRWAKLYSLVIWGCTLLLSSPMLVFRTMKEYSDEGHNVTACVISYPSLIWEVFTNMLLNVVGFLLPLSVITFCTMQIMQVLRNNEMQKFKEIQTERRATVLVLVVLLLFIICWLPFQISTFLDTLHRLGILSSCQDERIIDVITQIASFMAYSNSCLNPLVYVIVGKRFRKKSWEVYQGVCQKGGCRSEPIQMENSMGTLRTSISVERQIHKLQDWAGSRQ
Method in brief: (§1)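 Isolated rabbit jugular vein strips were equilibrated about 2 h with protease inhibitor SQ 14225 (100 ng/mL) under incandescent light, with no UV. pD₂ was taken as −log of the half-maximal concentration. Relative affinity is given as percent of BK. Specificity was checked by desensitization with BK or an analogue. Antagonists were given as pA₂ from the ID₅₀ that reduces a double agonist dose to a single-dose response.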

[4] = target: T2, B2 bradykinin receptor (Homo sapiens); assay: In vitro 50 % Maximal response in jugular vein expressing B2 receptor; conditions: Oryctolagus cuniculus; method in brief: as §1
Oryctolagus cuniculus [5] = species on record: Oryctolagus cuniculus; assay: The compound was tested in vitro on rabbit aorta for residual response in presence of ultraviolet light
Method in brief: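 Aorta strips in cycloheximide were challenged twice with [des-Arg⁹]BK and checked with 3 µM noradrenaline and 0.2 µM [Sar¹]angiotensin II. They were then incubated with 100 µM (4'-amino)Phe plus the photolabel and irradiated 10 min around 365 nm (18 mW/cm²). This was done once or twice. Residual [des-Arg⁹]BK response at 60 min was expressed as percent of reference tissues.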

Oryctolagus cuniculus [6] = species on record: Oryctolagus cuniculus; assay: Competitive protection towards rabbit aorta in the presence of light
Method in brief: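 Rabbit aorta strips (B1), with cycloheximide 10 µg/mL present after 3 h equilibration. Tissue pretreated with 50 µM [Leu⁸,des-Arg⁹]BK before the photolabel, scavenger (4'-amino)Phe 100 µM, and 10 min irradiation around 365 nm (18 mW/cm²). Residual [des-Arg⁹]BK response read 60 min after treatment, relative to reference tissues.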

| Compound | Alpha E [2] | Relative affinity [3] [%] | also measured |
| --- | --- | --- | --- |
| CC(C)C[C@H](NC(=O)[C@@H]1CCCN1C(=O)[C@H](CO)NC(=O)[C@H](Cc1ccccc1)NC(=O)CNC(=O)[C@@H]1CCCN1C(=O)[C@@H]1CCCN1C(=O)[C@@H](N)CCCN=C(N)N)C(=O)O | 0 | – | – |
| H-RPPGASPF-OH | 1 | – | – |
| NC(N)=NCCC[C@H](NC(=O)[C@H](Cc1cc(I)c(N)c(I)c1)NC(=O)[C@@H]1CCCN1C(=O)[C@H](CO)NC(=O)[C@H](Cc1ccccc1)NC(=O)CNC(=O)[C@@H]1CCCN1C(=O)[C@@H]1CCCN1C(=O)[C@@H](N)CCCN=C(N)N)C(=O)O (HELM PEPTIDE1{R.P.P.G.F.S.P.[Nc1c(I)cc(C[C@H](N[*:1])C(=O)[*:2])cc1I].R}$$$$V2.0) | – | < 0.01 | ED50 [4]: > 100000 nM |
| H-RPPGFSPYR-OH | 1 | 3.5 | – |
| NC(N)=NCCC[C@H](N)C(=O)N1CCC[C@H]1C(=O)N1CCC[C@H]1C(=O)NCC(=O)N[C@@H](Cc1ccccc1)C(=O)N[C@@H](CO)C(=O)N1CCC[C@H]1C(=O)N[C@@H](CC1CCCCC1)C(=O)O (HELM PEPTIDE1{R.P.P.G.F.S.P.[Cha]}$$$$V2.0) | 0 | – | – |
| H-RPPGFSPY-OH | 1 | – | – |
| COc1ccc(C[C@H](NC(=O)CNC(=O)[C@@H]2CCCN2C(=O)[C@@H]2CCCN2C(=O)[C@@H](N)CCCN=C(N)N)C(=O)N[C@@H](CO)C(=O)N2CCC[C@H]2C(=O)N[C@@H](Cc2ccccc2)C(=O)N[C@@H](CCCN=C(N)N)C(=O)O)cc1 (H-RPPGY(Me)SPFR-OH) | 1 | 14 | – |
| H-RPPGFSPLR-OH | 1 | 0.1 | – |
| NC(N)=NCCC[C@H](NC(=O)[C@H](CC1CCCCC1)NC(=O)[C@@H]1CCCN1C(=O)[C@H](CO)NC(=O)[C@H](Cc1ccccc1)NC(=O)CNC(=O)[C@@H]1CCCN1C(=O)[C@@H]1CCCN1C(=O)[C@@H](N)CCCN=C(N)N)C(=O)O (HELM PEPTIDE1{R.P.P.G.F.S.P.[Cha].R}$$$$V2.0) | 1 | 23 | – |
| H-RPPGFSPDR-OH | – | 0.04 | – |
| NC(N)=NCCC[C@H](N)C(=O)N1CCC[C@H]1C(=O)N1CCC[C@H]1C(=O)NCC(=O)N[C@@H](Cc1ccccc1)C(=O)N[C@@H](CO)C(=O)N1CCC[C@H]1C(=O)N[C@@H](Cc1ccccc1)C(=O)O | 1 | – | EC50 (Oryctolagus cuniculus [1]): 68 nM; Response (Oryctolagus cuniculus [5]): 85% |
| [N-]=[N+]=Nc1ccc(C[C@H](NC(=O)CNC(=O)[C@@H]2CCCN2C(=O)[C@@H]2CCCN2C(=O)[C@@H](N)CCCN=C(N)N)C(=O)N[C@@H](CO)C(=O)N2CCC[C@H]2C(=O)N[C@@H](Cc2ccccc2)C(=O)O)cc1 | 1 | – | EC50 (Oryctolagus cuniculus [1]): 461 nM; Response (Oryctolagus cuniculus [5]): 90% |
| [N-]=[N+]=Nc1ccc(/N=N/c2cc(C[C@H](NC(=O)CNC(=O)[C@@H]3CCCN3C(=O)[C@@H]3CCCN3C(=O)[C@@H](N)CCCN=C(N)N)C(=O)N[C@@H](CO)C(=O)N3CCC[C@H]3C(=O)N[C@@H](Cc3ccccc3)C(=O)O)ccc2O)cc1 (HELM PEPTIDE1{R.P.P.G.[[N-]=[N+]=Nc1ccc(/N=N/c2cc(C[C@H](N[*:1])C(=O)[*:2])ccc2O)cc1].S.P.F}$$$$V2.0) | 1 | – | EC50 (Oryctolagus cuniculus [1]): 1280 nM; Response (Oryctolagus cuniculus [5]): 69% |
| NC(N)=NCCC[C@H](NC(=O)[C@H](Cc1ccccc1)NC(=O)[C@@H]1CCCN1C(=O)[C@H](CO)NC(=O)[C@H](Cc1ccc(N)cc1)NC(=O)CNC(=O)[C@@H]1CCCN1C(=O)[C@@H]1CCCN1C(=O)[C@@H](N)CCCN=C(N)N)C(=O)O (HELM PEPTIDE1{R.P.P.G.[Nc1ccc(C[C@H](N[*:1])C(=O)[*:2])cc1].S.P.F.R}$$$$V2.0) | 1 | 3 | ED50 [4]: 57 nM |
| H-RPPGFSPA-OH | 0 | – | – |
| N=C(N)NCCC[C@H](NC(=O)[C@H](Cc1ccccc1)NC(=O)[C@@H]1CCCN1C(=O)[C@H](CO)NC(=O)[C@H](Cc1cc(I)c(N)c(I)c1)NC(=O)CNC(=O)[C@@H]1CCCN1C(=O)[C@@H]1CCCN1C(=O)[C@@H](N)CCCNC(=N)N)C(=O)O (HELM PEPTIDE1{R.P.P.G.[Nc1c(I)cc(C[C@H](N[*:1])C(=O)[*:2])cc1I].S.P.F.R}$$$$V2.0) | – | < 0.01 | ED50 [4]: > 100000 nM |
| NC(N)=NCCC[C@H](N)C(=O)N1CCC[C@H]1C(=O)N1CCC[C@H]1C(=O)NCC(=O)N[C@@H](Cc1ccccc1)C(=O)N[C@@H](CO)C(=O)N1CCC[C@H]1C(=O)N[C@@H](Cc1ccc([N+](=O)[O-])cc1)C(=O)O | – | – | EC50 (Oryctolagus cuniculus [1]): > 100000 nM; Competitive protection (Oryctolagus cuniculus [6]): 75; Response (Oryctolagus cuniculus [5]): 76% |
| NC(N)=NCCC[C@H](NC(=O)[C@H](Cc1ccc(N)cc1)NC(=O)[C@@H]1CCCN1C(=O)[C@H](CO)NC(=O)[C@H](Cc1ccccc1)NC(=O)CNC(=O)[C@@H]1CCCN1C(=O)[C@@H]1CCCN1C(=O)[C@@H](N)CCCN=C(N)N)C(=O)O (HELM PEPTIDE1{R.P.P.G.F.S.P.[Nc1ccc(C[C@H](N[*:1])C(=O)[*:2])cc1].R}$$$$V2.0) | 1 | 9 | ED50 [4]: 19.5 nM |

Second part, led by results:

| Alpha E [2] | Relative affinity [3] [%] | Compound | also measured |
| --- | --- | --- | --- |
| 1 | – | N#[N+]c1ccc(C[C@H](NC(=O)CNC(=O)[C@@H]2CCCN2C(=O)[C@@H]2CCCN2C(=O)[C@@H](N)CCCN=C(N)N)C(=O)N[C@@H](CO)C(=O)N2CCC[C@H]2C(=O)N[C@@H](Cc2ccccc2)C(=O)O)cc1 | EC50 (Oryctolagus cuniculus [1]): 3750 nM |
| 1 | – | H-RPPGYSPF-OH | EC50 (Oryctolagus cuniculus [1]): 869 nM |
| 1 | 0.01 | H-RPPGFSPAR-OH | – |
| 1 | 23 | NC(N)=NCCC[C@H](NC(=O)[C@H](Cc1ccccc1)NC(=O)[C@@H]1CCCN1C(=O)[C@H](CO)NC(=O)[C@H](CC1CCCCC1)NC(=O)CNC(=O)[C@@H]1CCCN1C(=O)[C@@H]1CCCN1C(=O)[C@@H](N)CCCN=C(N)N)C(=O)O (HELM PEPTIDE1{R.P.P.G.[Cha].S.P.F.R}$$$$V2.0) | – |
| 1 | – | NC(N)=NCCC[C@H](N)C(=O)N1CCC[C@H]1C(=O)N1CCC[C@H]1C(=O)NCC(=O)N[C@@H](Cc1ccc(N)cc1)C(=O)N[C@@H](CO)C(=O)N1CCC[C@H]1C(=O)N[C@@H](Cc1ccccc1)C(=O)O | EC50 (Oryctolagus cuniculus [1]): 5460 nM |
| 1 | – | NC(N)=NCCC[C@H](N)C(=O)N1CCC[C@H]1C(=O)N1CCC[C@H]1C(=O)NCC(=O)N[C@@H](Cc1ccc([N+](=O)[O-])cc1)C(=O)N[C@@H](CO)C(=O)N1CCC[C@H]1C(=O)N[C@@H](Cc1ccccc1)C(=O)O | EC50 (Oryctolagus cuniculus [1]): 437 nM; Response (Oryctolagus cuniculus [5]): 92% |
| 1 | – | COc1ccc(C[C@H](NC(=O)[C@@H]2CCCN2C(=O)[C@H](CO)NC(=O)[C@H](Cc2ccccc2)NC(=O)CNC(=O)[C@@H]2CCCN2C(=O)[C@@H]2CCCN2C(=O)[C@@H](N)CCCN=C(N)N)C(=O)O)cc1 (H-RPPGFSPY(Me)-OH) | – |
| 1 | 0.1 | H-RPPGASPFR-OH | – |
| 1 | – | H-RPPGLSPF-OH | – |
| – | 0.08 | H-RPPGDSPFR-OH | – |
| 1 | – | NC(N)=NCCC[C@H](N)C(=O)N1CCC[C@H]1C(=O)N1CCC[C@H]1C(=O)NCC(=O)N[C@@H](Cc1ccccc1)C(=O)N[C@@H](CO)C(=O)N1CCC[C@H]1C(=O)N[C@@H](Cc1ccc(N)cc1)C(=O)O | EC50 (Oryctolagus cuniculus [1]): 4650 nM |
| 1 | 8 | H-RPPGLSPFR-OH | – |
| 1 | 65 | COc1ccc(C[C@H](NC(=O)[C@@H]2CCCN2C(=O)[C@H](CO)NC(=O)[C@H](Cc2ccccc2)NC(=O)CNC(=O)[C@@H]2CCCN2C(=O)[C@@H]2CCCN2C(=O)[C@@H](N)CCCN=C(N)N)C(=O)N[C@@H](CCCN=C(N)N)C(=O)O)cc1 (H-RPPGFSPY(Me)R-OH) | – |
| 1 | – | COc1ccc(C[C@H](NC(=O)CNC(=O)[C@@H]2CCCN2C(=O)[C@@H]2CCCN2C(=O)[C@@H](N)CCCN=C(N)N)C(=O)N[C@@H](CO)C(=O)N2CCC[C@H]2C(=O)N[C@@H](Cc2ccccc2)C(=O)O)cc1 (H-RPPGY(Me)SPF-OH) | – |
| 1 | 0.3 | H-RPPGYSPFR-OH | – |
| 1 | – | NC(N)=NCCC[C@H](N)C(=O)N1CCC[C@H]1C(=O)N1CCC[C@H]1C(=O)NCC(=O)N[C@@H](CC1CCCCC1)C(=O)N[C@@H](CO)C(=O)N1CCC[C@H]1C(=O)N[C@@H](Cc1ccccc1)C(=O)O (HELM PEPTIDE1{R.P.P.G.[Cha].S.P.F}$$$$V2.0) | – |
